ChEMBL document CHEMBL4346684, “Synthesis and structure-bactericidal activity relationships of non-ketolides: 9-Oxime clarithromycin 11,12-cyclic carbonate featured with three-to eight-atom-length spacers at 3-OH” (Eur J Med Chem, 2019)
Values after ≈ are worked out from the molar mass of the structure shown. Active and inactive are the calls of the source. No cut-off for these calls is given here.

Legend:
Streptococcus pneumoniae [1] = assay: Antimicrobial activity against erythromycin-susceptible Streptococcus pneumoniae ATCC 49619 incubated in CAMHB medium for 20 to 24 hrs by two-fold microbroth dilution method; assay type: functional
Streptococcus pneumoniae [2] = assay: Antimicrobial activity against mef-encoded erythromycin resistant Streptococcus pneumoniae PU09 incubated in CAMHB medium for 20 to 24 hrs by two-fold microbroth dilution method; assay type: functional
Streptococcus pneumoniae [3] = assay: Bactericidal activity against erythromycin-susceptible Streptococcus pneumoniae ATCC 49619 assessed as reduction in colony formation incubated in CAMHB medium for 20 to 24 hrs followed by 24 hrs subculturing in the medium without test compound; assay type: functional
Streptococcus pneumoniae [4] = assay: Ratio of MBC to MIC for erythromycin-susceptible Streptococcus pneumoniae ATCC 49619; assay type: functional
Streptococcus pneumoniae [5] = assay: Bactericidal activity against mef-encoded erythromycin resistant Streptococcus pneumoniae PU09 assessed as reduction in colony formation incubated in CAMHB medium for 20 to 24 hrs followed by 24 hrs subculturing in the medium without test compound; assay type: functional
Streptococcus pneumoniae [6] = assay: Ratio of MBC to MIC for mef-encoded erythromycin resistant Streptococcus pneumoniae PU09; assay type: functional
Streptococcus pyogenes [7] = assay: Antimicrobial activity against inducibly erythromycin resistant Streptococcus pyogenes 01-968 expressing i-ermA incubated in CAMHB medium for 20 to 24 hrs by two-fold microbroth dilution method; assay type: functional
Streptococcus pyogenes [8] = assay: Bactericidal activity against inducibly erythromycin resistant Streptococcus pyogenes 01-968 expressing i-ermA assessed as reduction in colony formation incubated in CAMHB medium for 20 to 24 hrs followed by 24 hrs subculturing in the medium without test compound; assay type: functional
Streptococcus pyogenes [9] = assay: Ratio of MBC to MIC for inducibly erythromycin resistant Streptococcus pyogenes 01-968 expressing i-ermA; assay type: functional
Staphylococcus aureus [10] = assay: Antimicrobial activity against constitutively erythromycin resistant and methicillin resistant Staphylococcus aureus PU20 expressing c-ermC incubated in CAMHB medium for 20 hrs by two-fold microbroth dilution method; assay type: functional; details: PU20, 20 h
Method in brief: (§1)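 Purified fresh Staphylococcus isolate at about 5×10^5 CFU/ml final in CAMHB, 35 °C for 20 h. Each run included ATCC strains and reference antibiotics as QC, plus an antibiotic-free growth control.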

Staphylococcus aureus [11] = assay: Antimicrobial activity against inducibly erythromycin-resistant and methicillin resistant Staphylococcus aureus PU32 expressing i-ermA incubated in CAMHB medium for 20 hrs by two-fold microbroth dilution method; assay type: functional; details: PU32, 20 h; method in brief: as §1
Staphylococcus aureus [12] = assay: Bactericidal activity against inducibly erythromycin-resistant and methicillin resistant Staphylococcus aureus PU32 expressing i-ermA assessed as reduction in colony formation incubated in CAMHB medium for 20 hrs followed by 24 hrs subculturing in the medium without test compound; assay type: functional
Staphylococcus aureus [13] = assay: Ratio of MBC to MIC for inducibly erythromycin-resistant and methicillin resistant Staphylococcus aureus PU32 expressing i-ermA; assay type: functional
Haemophilus influenzae [14] = assay: Antimicrobial activity against azithromycin-susceptible Haemophilus influenzae ATCC 49247 incubated in HTM broth medium for 20 to 24 hrs by two-fold microbroth dilution method; assay type: functional
Haemophilus influenzae [15] = assay: Bactericidal activity against azithromycin-susceptible Haemophilus influenzae ATCC 49247 assessed as reduction in colony formation incubated in HTM broth medium for 20 to 24 hrs followed by 24 hrs subculturing in the medium without test compound; assay type: functional
Haemophilus influenzae [16] = assay: Ratio of MBC to MIC for azithromycin-susceptible Haemophilus influenzae ATCC 49247; assay type: functional
Streptococcus pneumoniae [17] = assay: Bactericidal activity against erythromycin-susceptible Streptococcus pneumoniae ATCC 49619 assessed as log reduction in bacterial CFU at 1XMIC incubated for 1 to 24 hrs by broth dilution method; assay type: functional
Method in brief: (§2)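 Samples taken at 1, 2, 4, 6, 8, 12, 24 h, diluted and plated, colonies counted after 20-24 h at 35 °C; log CFU plotted against time. Detection limit 300 CFU/mL.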

Streptococcus pneumoniae [18] = assay: Bactericidal activity against erythromycin-susceptible Streptococcus pneumoniae ATCC 49619 incubated at >1XMIC incubated for 1 to 24 hrs by broth dilution method; assay type: functional, organism-based; method in brief: as §2
Streptococcus pneumoniae [19] = assay: Bactericidal activity against mef-encoded erythromycin resistant Streptococcus pneumoniae PU09 at 1 to 16xMIC incubated for 1 to 24 hrs by broth dilution method; assay type: functional, organism-based
Method in brief: (§3)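 Samples were taken at 1, 2, 4, 6, 8, 12 and 24 h, diluted and subcultured at 35 °C for 20–24 h. Colonies were counted and log CFU plotted against time; detection limit 300 CFU/mL.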

Streptococcus pyogenes [20] = assay: Bactericidal activity against inducibly erythromycin resistant Streptococcus pyogenes 01-968 expressing i-ermA at 1 to 16XMIC incubated for 12 hrs by broth dilution method; assay type: functional, organism-based; method in brief: as §3
Streptococcus pyogenes [21] = assay: Bactericidal activity against inducibly erythromycin resistant Streptococcus pyogenes 01-968 expressing i-ermA assessed as log reduction in bacterial CFU at 1 to 16XMIC incubated for 24 hrs by broth dilution method; assay type: functional; method in brief: as §3
[22] = AUCinfinity in Sprague-Dawley rat at 20 mg/kg, po administered as single dose measured for 0.25 to 24 hrs by LC-MS/MS analysis; assay type: ADME, organism-based; set-up: dose 20 mg/kg, time infinity, route oral; details: in vivo
Method in brief: (§4)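 Male SD rats (2-3 per compound) given a single oral 20 mg/kg dose in saline with 1% DMF/20% hydroxypropyl-β-cyclodextrin (w/v). Blood drawn at 0.25, 0.5, 1, 2, 4, 6, 8 and 24 h, centrifuged 2500 g, 5 min, 4 °C; drug quantified by LC-MS/MS. Noncompartmental parameters calculated (AUC0-t, AUCinf, CL, t1/2, MRT, Cmax, Tmax); mean ± s.d.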

[23] = AUC (0 to t) in Sprague-Dawley rat at 20 mg/kg, po administered as single dose measured for 0.25 to 24 hrs by LC-MS/MS analysis; assay type: ADME, organism-based; set-up: time 0.25-24 hr, dose 20 mg/kg, route oral; details: in vivo; method in brief: as §4
[24] = Clearance in Sprague-Dawley rat at 20 mg/kg, po administered as single dose measured for 0.25 to 24 hrs by LC-MS/MS analysis; assay type: ADME, organism-based; details: in vivo; method in brief: as §4
[25] = Half life in Sprague-Dawley rat at 20 mg/kg, po administered as single dose measured for 0.25 to 24 hrs by LC-MS/MS analysis; assay type: ADME, organism-based; details: in vivo; method in brief: as §4
[26] = MRT in Sprague-Dawley rat at 20 mg/kg, po administered as single dose measured for 0.25 to 24 hrs by LC-MS/MS analysis; assay type: ADME, organism-based; details: in vivo; method in brief: as §4
[27] = Tmax in Sprague-Dawley rat at 20 mg/kg, po administered as single dose measured for 0.25 to 24 hrs by LC-MS/MS analysis; assay type: ADME, organism-based; details: in vivo; method in brief: as §4
[28] = Cmax in Sprague-Dawley rat at 20 mg/kg, po administered as single dose measured for 0.25 to 24 hrs by LC-MS/MS analysis; assay type: ADME, organism-based; set-up: dose 20 mg/kg, route oral; details: in vivo; method in brief: as §4
Cytochrome P450 3A4 = Cytochrome P450 3A4 (Homo sapiens, UniProt P08684); assay: Inhibition of CYP3A4 in human liver microsomes using midazolam as substrate incubated for 10 mins after substrate addition by HPLC analysis; assay type: ADME
Cytochrome P450 3A4, sequence (P08684 whole entry): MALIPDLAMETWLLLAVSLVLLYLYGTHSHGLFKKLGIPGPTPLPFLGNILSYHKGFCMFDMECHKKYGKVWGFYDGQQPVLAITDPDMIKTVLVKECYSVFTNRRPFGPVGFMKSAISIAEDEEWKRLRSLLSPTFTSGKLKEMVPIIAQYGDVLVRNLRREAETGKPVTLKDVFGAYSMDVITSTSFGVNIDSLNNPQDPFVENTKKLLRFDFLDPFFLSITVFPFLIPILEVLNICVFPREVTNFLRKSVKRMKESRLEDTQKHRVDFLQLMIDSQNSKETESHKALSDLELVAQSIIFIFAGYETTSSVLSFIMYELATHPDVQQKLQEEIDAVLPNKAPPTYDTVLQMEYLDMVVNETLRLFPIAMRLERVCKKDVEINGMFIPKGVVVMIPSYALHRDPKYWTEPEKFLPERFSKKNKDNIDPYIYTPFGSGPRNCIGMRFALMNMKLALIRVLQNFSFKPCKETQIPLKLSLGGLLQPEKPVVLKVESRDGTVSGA
Method in brief: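 Human liver microsome CYP3A4 (0.03 mg/mL final), midazolam 5.00 μM final, 0.1 M potassium phosphate pH 7.4 with MgCl2, preincubated 37 °C 5 min. Test compound 0-25.00 μM (ketoconazole 0-0.25 μM as reference) and NADPH 1.5 mM final added; 10 min at 37 °C. Metabolite/internal-standard peak-area ratio measured by UPLC-MS/MS; IC50 fitted.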

Rattus norvegicus [29] = assay: Ratio of telithromycin AUC to compound AUC in Sprague-Dawley rat at 20 mg/kg, po administered as single dose measured for 0.25 to 24 hrs by LC-MS/MS analysis; assay type: ADME, organism-based; details: in vivo
Rattus norvegicus [30] = assay: Ratio of telithromycin clearance to compound clearance in Sprague-Dawley rat at 20 mg/kg, po administered as single dose measured for 0.25 to 24 hrs by LC-MS/MS analysis; assay type: ADME, organism-based; details: in vivo
Rattus norvegicus [31] = assay: Ratio of telithromycin half life to compound half life in Sprague-Dawley rat at 20 mg/kg, po administered as single dose measured for 0.25 to 24 hrs by LC-MS/MS analysis; assay type: ADME, organism-based; details: in vivo
[32] = Ratio of telithromycin MRT to compound MRT in Sprague-Dawley rat at 20 mg/kg, po administered as single dose measured for 0.25 to 24 hrs by LC-MS/MS analysis; assay type: ADME, organism-based; details: in vivo
Rattus norvegicus [33] = assay: Ratio of telithromycin Cmax to compound Cmax in Sprague-Dawley rat at 20 mg/kg, po administered as single dose measured for 0.25 to 24 hrs by LC-MS/MS analysis; assay type: ADME, organism-based; details: in vivo
Rattus norvegicus [34] = assay: Ratio of telithromycin Tmax to compound Tmax in Sprague-Dawley rat at 20 mg/kg, po administered as single dose measured for 0.25 to 24 hrs by LC-MS/MS analysis; assay type: ADME, organism-based; details: in vivo
Streptococcus pneumoniae [35] = assay: Ratio of clarithromycin MBC to compound MBC for mef-encoded erythromycin resistant Streptococcus pneumoniae PU09; assay type: functional
Streptococcus pyogenes [36] = assay: Ratio of clarithromycin MBC to compound MBC for inducibly erythromycin resistant Streptococcus pyogenes 01-968 expressing i-ermA; assay type: functional
Staphylococcus aureus [37] = assay: Ratio of clarithromycin MBC to compound MBC for inducibly erythromycin-resistant and methicillin resistant Staphylococcus aureus PU32 expressing i-ermA; assay type: functional

CC[C@H]1OC(=O)[C@H](C)[C@@H](OC(=O)NCCCc2cccnc2)[C@H](C)[C@@H](O[C@@H]2O[C@H](C)C[C@H](N(C)C)[C@H]2O)[C@](C)(OC)C[C@@H](C)/C(=N\OC)[C@H](C)[C@H]2OC(=O)O[C@@]21C
MIC (Streptococcus pneumoniae [1]): 0.06 µg/mL (≈ 0.0743 µM)
MIC (Streptococcus pneumoniae [2]): 0.5 µg/mL (≈ 0.62 µM)
MBC (Streptococcus pneumoniae [3]): 0.125 µg/mL (≈ 0.155 µM)
Ratio (Streptococcus pneumoniae [4]): 2
MBC (Streptococcus pneumoniae [5]): 0.5 µg/mL (≈ 0.62 µM)
Ratio (Streptococcus pneumoniae [6]): 1
MIC (Streptococcus pyogenes [7]): 0.25 µg/mL (≈ 0.31 µM)
MBC (Streptococcus pyogenes [8]): 2 µg/mL (≈ 2.48 µM)
Ratio (Streptococcus pyogenes [9]): 8
MIC (Staphylococcus aureus [10]): > 256 µg/mL
MIC (Staphylococcus aureus [11]): 8 µg/mL (≈ 9.91 µM)
MBC (Staphylococcus aureus [12]): 16 µg/mL (≈ 19.8 µM)
Ratio (Staphylococcus aureus [13]): 2
MIC (Haemophilus influenzae [14]): 64 µg/mL (≈ 79.3 µM)
MBC (Haemophilus influenzae [15]): 128 µg/mL (≈ 159 µM)
Ratio (Haemophilus influenzae [16]): 2
Activity (Streptococcus pneumoniae [17]): 2 log10CFU
Activity (Streptococcus pneumoniae [18]): Active
Activity (Streptococcus pneumoniae [19]): Active
Activity (Streptococcus pyogenes [20]): Active
Activity (Streptococcus pyogenes [21]): <=3 log10CFU
AUC(0-inf) [22]: 6760 ng·h/mL
AUC(0-t) [23]: 6730 ng·h/mL
CL/F [24]: 50.6 mL/min/kg
half-life [25]: 2.94 h
MRT [26]: 4.53 h
Tmax [27]: 0.833 h
Cmax [28]: 1030 ng/mL
IC50 (Cytochrome P450 3A4): 2500 nM
Ratio (Rattus norvegicus [29]): 7
Ratio (Rattus norvegicus [30]): 7
Ratio (Rattus norvegicus [31]): 2.4
Ratio [32]: 1.4
Ratio (Rattus norvegicus [33]): 5
Ratio (Rattus norvegicus [34]): 0.4
Ratio (Streptococcus pneumoniae [35]): 32
Ratio (Streptococcus pyogenes [36]): 32
Ratio (Staphylococcus aureus [37]): 32
